Diaph act CS – counter-screen for diaphorase-based assays: diaphorase activators and chemical reducers | activation factor at 20 µM | hit rate 0.005% among 190,000 | AID 1229 | Diaphorase/resazurin coupled assay, resorufin fluorescence, 16 min; stronger effect = higher value; 1 = vehicle wells, 0 = NADH-free wells;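 active means diaphorase activity raised at least twofold by the compound at 20 µM; inactive means activation factor below 2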
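test system = bacterial diaphorase enzyme (C. kluyveri) | quantity = enzyme 0.07 U/mL final | reagent = NADH substrate 0.114 mM plus resazurin dye 0.1 mM, final | incubation = 16 min enzyme reaction, ambient temperature | buffer or medium = HEPES pH 7.4 buffer with MgCl2 and Tween 20 | signal = fluorescence of resorufin, 544 nm excitation, 590 nm emission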
G6PDH counter – inhibits Leuconostoc G6PDH, flagging false hits in G6PDH-based assays | inhibition, % at 5 µM | hit rate 0.12% among 200,000 | Purified L. mesenteroides G6PDH, diaphorase/resazurin coupled fluorescence, 45 min; in the data active means inhibition above about 50%
PfG6PD inh – PfG6PD (Plasmodium falciparum) enzyme inhibition; PfGluPho enzyme, NADPH resazurin-diaphorase fluorescence; inhibition, % at 20 µM; hit rate 0.78% among 350,000; AID 504690;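 active means inhibition reaching at least a set limit at 20 µM in the primary screen, cut at about 59% in these data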;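 further: 0% = DMSO wells with substrate and 100% = DMSO wells lacking glucose-6-phosphate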
Diaphorase inh – inhibits diaphorase or chemically oxidizes, flagging diaphorase assay artifacts. diaphorase resazurin-to-resorufin fluorescence, NADH, 16 min; bacterial (C. kluyveri) enzyme, not human. inhibition, % at 20 µM. hit rate 0.69% among 190,000;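 active means primary screen inhibition at 20 µM above a set limit, cut at about 50% in these data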;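 further: plate controls were DMSO with full reaction for no effect and wells lacking NADH for full effect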
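material = Clostridium kluyveri diaphorase enzyme | amount = 0.14 U/mL diaphorase, enzyme working solution | schedule = incubation 16 min, room temperature | detection = fluorescence of resorufin formed from resazurin, Ex 544/Em 590 nm | benchmarks = positive control minus NADH, DMSO neutral control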
HKDC1 inh – blocks human hexokinase HKDC1 activity. hit rate 0.16% among 340,000. recombinant HKDC1, G6PDH/diaphorase resazurin coupled fluorescence. Q2TB90. inhibition, % at 20 µM;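 active means inhibition above about 35% when tested at 20 µM, limit read from the data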;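 further: plate controls were DMSO wells with enzyme for no effect and DMSO wells lacking enzyme for full effect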
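Test system: HK5 enzyme. Quantity: 5 µg/mL HK5 final. Reagent: glucose and ATP substrates. Schedule: 90 min reaction incubation at room temperature, dark. Technique: resazurin-to-resorufin fluorescence via G6PDH and diaphorase coupling, 525/613 nm. Control set: DMSO wells with and without enzyme mix.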
Numbers without * were called inactive; nt = no result shown. Compounds with a hit are over-represented: about 1.3% of the library has one in this group of screens.

SMILES	Diaph act CS	G6PDH counter	PfG6PD inh	Diaphorase inh	HKDC1 inh
CC(CC(=O)N(CCC1=CCCCC1)c1c(N)n(Cc2ccccc2)c(=O)[nH]c1=O)c1ccccc1 (stereo not drawn)	nt	nt	-13	nt	-7
C#Cc1ccc([C@@H]2C=C(C(=O)N3CCN(Cc4ccc5c(c4)OCO5)CC3)O[C@H](OCCCCO)C2)cc1	0.5	5	18	53*	2
CCOC(=O)C1=C(C)NC(=O)NC1c1c(C)nn(-c2ccccc2)c1Cl (stereo not drawn)	0.5	1	11	52*	24
CCN(CC)C(=O)CSc1nc2c(sc(=S)n2Cc2ccco2)c(=O)n1-c1ccccc1	0.5	1	11	51*	1
O=C(Nc1ccc(N2CCN(C(=O)c3ccccc3)CC2)c(Cl)c1)c1ccc(Br)o1	0.7	-4	34	25	7
Cc1cc(-c2n[nH]c(=S)n2/N=C/C(Cl)=C/c2ccccc2)n[nH]1	0.5	13	14	51*	21
CCc1nc(SCc2ccc(Cl)cc2)n[nH]1	0.4	5	53	64*	5
Cc1nnc(Sc2cc(NCCCO)c([N+](=O)[O-])c3nonc23)s1	0.4	22	77*	59*	22
COc1cc(-c2csc(CCn3nc(C)cc3C)n2)cc(OC)c1OC	1	2	0	2	-8
CCCc1ccc(S(=O)(=O)N2CCN(C(C)C(=O)NCc3ccc(OC)cc3)CC2)cc1 (stereo not drawn)	nt	nt	0	nt	-2
Cc1ccc(S(=O)(=O)N2CCN(C(=O)CCC(=O)NCc3ccc(F)cc3)CC2)cc1	0.8	1	1	18	-15
COCCN(CCOc1cc(C)cc(C)c1)Cc1ccc(Cl)cc1	nt	nt	19	nt	1
O=C(CCl)N(c1ccccc1)c1c[nH]c2ccccc12	0.8	8	1	17	21
CCOC(=O)c1c(C)oc2c1c(C=NCC1CCCO1)c(O)c1ccccc12 (stereo not drawn)	0.3	50*	47	75*	15
CCOC(=O)c1sc2nc(C(C)C)c3c(c2c1N)CC(C)(C)OC3	0.5	5	6	55*	0
CNc1ccc(Br)cc(C(=O)/C=C/c2cccc(Cl)c2Cl)c1=O	0.3	31	48	68*	23
Cc1ccc(-c2cc(C(=O)O)c3cc(Br)ccc3n2)o1	0.9	7	75*	8	14
Cc1ccc(C)n1-c1ccc(N2CCOCC2)cc1	0.8	20	25	15	6
O=C(OCC(=O)N1CCc2ccccc21)c1ccncc1	nt	nt	0	nt	-4
COc1ccc(/C=C2/CCC(CN3CCOCC3)C2=O)cc1 (stereo not drawn)	nt	nt	76*	nt	15
Cc1ccccc1NC(=O)CN1C(=O)S/C(=C\c2ccc(-c3cc(C(=O)O)ccc3C)o2)C1=O	0.3	10	7	67*	20
COc1cccc(NC(=O)CN(C)C(=O)CSc2nc(C)cc(C)n2)c1	nt	nt	-10	nt	0
N#C/C(=C\c1ccc(-c2ccc(C(=O)O)cc2)o1)c1nc2ccccc2[nH]1	0.4	11	-9	65*	7
Cc1cccn2cc(-c3c[nH]c4ccccc34)nc12	0.8	1	49	18	-4
O=C(O)CCS(=O)(=O)c1cccc2cccnc12	0.8	0	-1	18	-8
SMILES	Diaph act CS	G6PDH counter	PfG6PD inh	Diaphorase inh	HKDC1 inh
COc1cc(O)c2c(c1)OC(c1ccc(O)cc1)CC2=O (stereo not drawn)	0.4	5	7	57*	2
CCOC(=O)N/N=C/c1cn(CCCOc2ccc(C)cc2)c2ccccc12	1	-2	-8	5	-1
CCc1nnc(NC(=O)c2cc(Cl)ccn2)s1	nt	nt	17	nt	5
COc1cc(CN2CCN(S(=O)(=O)c3ccc(NC(C)=O)cc3)CC2)cc(OC)c1O	0.6	52*	9	43	8
CC(=O)Nc1cccc(NC(=O)CCNC(=O)c2ccccc2)c1	nt	nt	5	nt	-5
CN1CCN(/C=N/c2sc3c(c2C#N)CCCCC3)CC1	0.9	0	6	7	4
CC(=O)c1ccc(NC(=O)CSc2nnc(-c3ccco3)c(-c3ccco3)n2)cc1	0.2	38	30	81*	12
CCOc1ccc(NC(=O)C(c2ccccn2)N(C(=O)CCl)c2ccc(OC)cc2)cc1 (stereo not drawn)	0.4	20	53	56*	12
COCCOc1cc(NCc2ccccc2)c2ncn(C(C)C)c2c1	nt	nt	45	nt	9
CCC(C)Sc1cc(C)c(C#N)c2nc3ccccc3n12 (stereo not drawn)	0.5	15	11	52*	4
CCc1ccc2c(c1)c(N=NC1=NC(=O)CS1)c(O)n2C	0.2	-4	-17	84*	7
O=C(CS(=O)(=O)c1cn(Cc2ccc(F)cc2)c2ccccc12)N1CCOCC1	0.3	8	-6	69*	5
O=C(c1cccs1)N1CCc2c([nH]c3ccccc23)C1c1ccccn1 (stereo not drawn)	0.5	12	5	50*	7
COc1ccc(CCNC(=O)CSc2nc3[nH]ncc3c(=O)n2-c2ccc(Cl)cc2Cl)cc1OC	0.3	2	48	73*	26
CNc1ccccc(C(=O)/C=C/c2ccccc2OC)c1=O	0.7	23	52	30	10
COc1cc2nc(=S)n3[nH]c(COc4ccccc4C)nc3c2cc1OC	0.1	5	26	91*	-16
CC(Sc1ccc2c(c1)OCCO2)C(=O)Nc1ncc(Cl)cc1Cl (stereo not drawn)	0.4	18	-25	64*	29
O=C1c2ccccc2C(Nc2ccc(F)c(Cl)c2)N1Cc1ccco1 (stereo not drawn)	0.8	-10	7	17	10
O=C1CCC/C1=c1\s/c(=C/c2cccnc2)c(=O)n1-c1ccccc1	nt	nt	16	nt	-2
Cc1nnc(N/N=C/c2ccc(Br)cc2)n1N	nt	nt	57	nt	7
CCc1ccc(N2C(=O)CN(Cc3cccs3)C2=S)cc1	1	1	1	1	10
Cc1c(C(=O)O)c(C(=O)O)nc2ccc(N3CCOCC3)cc12	0.5	14	nt	55*	nt
O=C(O)CCCCCNC(=O)Cn1nnc2ccccc2c1=O	nt	nt	-2	nt	-4
c1coc(C2=Nc3cccc4cccc(c34)N2)c1	0.4	46	43	60*	18
CC(=O)OCC1OC(n2cc(F)c(=O)[nH]c2=O)C(OC(C)=O)C1OC(C)=O (stereo not drawn)	nt	nt	1	nt	5
